Most compounds without a hit are left out; they make up all but 3.1% or so of the library.
OX1R antag-1 = blocks the human orexin 1 receptor. inhibition, % at 5 µM. 330,000 compounds, 0.43% hits. O43613. CHO/OX1R cells, Fluo-8 calcium fluorescence, orexin A;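 active = inhibition above its plate's threshold, mean inhibition of all tested compounds on the plate plus 3 SD, cut at about 37% in these data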;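 also: 0% = orexin A challenge wells and 100% = SB-334867-A antagonist wells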
GalR3 antagonist = antagonists of human GalR3. O60755. HEK293 GalR3-CNG cAMP membrane potential fluorescence; galR3 body fused to GalR1 C-terminus. inhibition, % at 3 µM. 360,000 compounds, 0.44% hits. AID 651719;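 active = inhibition above the screen-wide average plus 3 SD, cut at about 13% in these data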;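 also: forskolin and galanin both at EC90 stimulate the cells; cAMP rise reported by CNG channel membrane potential dye signal; 0% = forskolin plus galanin with DMSO and 100% = forskolin alone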
GPR7 antagonist = blocks human GPR7 receptor signaling; GPR7-expressing cells, fluorescence antagonist assay; AID 1861; P48145; inhibition, % at 4.4 µM; 290,000 compounds, 1.1% hits; in the data active = inhibition above about 16%, passing the limit was not always enough;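 also: cells stimulated with the agonist NPW; 0% = agonist with vehicle and 100% = vehicle without agonist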
Target sequence (P48145 whole entry, looked up): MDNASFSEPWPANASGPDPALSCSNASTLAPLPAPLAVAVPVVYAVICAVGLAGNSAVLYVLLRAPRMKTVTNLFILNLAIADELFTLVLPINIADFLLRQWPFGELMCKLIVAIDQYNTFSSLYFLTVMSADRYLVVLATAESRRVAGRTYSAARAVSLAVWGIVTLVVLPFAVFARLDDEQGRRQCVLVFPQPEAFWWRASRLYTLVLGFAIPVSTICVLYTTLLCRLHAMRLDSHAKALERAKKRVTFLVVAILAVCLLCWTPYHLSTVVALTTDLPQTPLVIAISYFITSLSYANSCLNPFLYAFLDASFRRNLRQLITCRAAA
OX1R antag-2 = blocks the human orexin 1 receptor. inhibition, % at 6.6 µM. 330,000 compounds, 1.8% hits. OX1R-expressing cells, FRET antagonist read-out. AID 485270; in the data active = inhibition mostly above about 38%, no sharp cut-off; inactive = mostly below about 40%;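 also: 0% = agonist challenge alone and 100% = reference antagonist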
CHO parental Ca = counter-screen: ATP calcium response change in parental CHO cells | 330,000 compounds, 0.63% hits | parental CHO-K1, ATP-induced calcium, Fluo-8 fluorescence | inhibition, % at 5.6 µM;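 active = inhibition above that plate's mean sample inhibition plus 3 SD, cut at about 26% in these data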;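 also: 0% = ATP-challenged DMSO wells and 100% = DMSO wells without ATP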
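Material: parental CHO cells / Compound: single nominal dose of 5.6 µM per compound / Signal: Fluo-8 fluorescence / Replicates: singlicate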
GPR7 antag cf = confirmation of human GPR7 antagonists; shares compounds with GPR7 antagonist; GPR7-expressing cells, calcium fluorescence antagonist mode; inhibition, % at 4.4 µM; 2,400 compounds, 52% hits; AID 1952; in the data active = inhibition above about 24%;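 also: stimulated with the GPR7 agonist NPW; 0% = agonist plus vehicle and 100% = vehicle alone without agonist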
MCHR1 antagonist = antagonizes human MCHR1, a GPR7 antagonist counter-screen. shares compounds with GPR7 antagonist. MCHR1-expressing cells, fluorescence antagonist assay. inhibition, % at 4.4 µM. 2,400 compounds, 62% hits. AID 2148; in the data active = inhibition above about 22%;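 also: 0% = vehicle with agonist and 100% = vehicle without agonist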
The depositor's hits bear a star.

Results for Cc1n[nH]c(C)c1N1C(=O)c2cccc3c(N4CCCCCC4)ccc(c23)C1=O ?
OX1R antag-1: 90*; GalR3 antagonist: -4; GPR7 antagonist: 52*; OX1R antag-2: 14; CHO parental Ca: 76*; GPR7 antag cf: 41*; MCHR1 antagonist: 56*

How did CCOc1ccccc1CNC(=O)c1cc2occc2n1C do in these assays?
OX1R antag-1: -36; GalR3 antagonist: 6; GPR7 antagonist: 24*; OX1R antag-2: 11; CHO parental Ca: -15; GPR7 antag cf: 16; MCHR1 antagonist: 15

What do the screens show for `O=C(COC(=O)/C=C/c1ccco1)NCc1ccc(Cl)cc1`?
OX1R antag-1: -5; GalR3 antagonist: -5; OX1R antag-2: 4; CHO parental Ca: -18

How did Cc1cc(NC(=O)CCc2ccc(S(=O)(=O)N3CCOCC3)cc2)n(-c2ccccc2)n1 do in these assays?
OX1R antag-1: -3; GalR3 antagonist: -2; GPR7 antagonist: 30*; OX1R antag-2: 15; CHO parental Ca: -10; GPR7 antag cf: -9; MCHR1 antagonist: 21

How did COc1ccc(NC(=O)CSc2ncc(-c3ccc(F)cc3)n2Cc2ccco2)cc1 do in these assays?
OX1R antag-1: 6; GalR3 antagonist: -7; GPR7 antagonist: 13; OX1R antag-2: 33; CHO parental Ca: -14

Results for Cc1cc(N2CCOCC2)nc(NCc2ccccc2)n1 ?
OX1R antag-1: 11; GalR3 antagonist: -5; GPR7 antagonist: 23*; OX1R antag-2: 14; CHO parental Ca: -1; GPR7 antag cf: 60*; MCHR1 antagonist: 72*

Results for CCOC(=O)c1c(N)sc2c(OCC)c(Br)ccc12 ?
OX1R antag-1: -13; GalR3 antagonist: -4; GPR7 antagonist: 24*; OX1R antag-2: 25; CHO parental Ca: -20; GPR7 antag cf: 29*; MCHR1 antagonist: 28*

What do the screens show for `CCOC(=O)C1=C(C(=O)OCC)C2N(Cc3ccc(Br)cc3)c3ccccc3[C@@]23C[C@@H](C(=O)OC)N(S(=O)(=O)c2cccs2)C3=N1` (stereo partly drawn)?
GalR3 antagonist: 3

Results for Cc1ccc(S(=O)(=O)NCc2ccc(C(=O)N3CCN(c4ccc([N+](=O)[O-])cc4)CC3)cc2)cc1 ?
OX1R antag-1: -12; GalR3 antagonist: -1; GPR7 antagonist: 41*; OX1R antag-2: 0; CHO parental Ca: 23; GPR7 antag cf: 26*; MCHR1 antagonist: 67*

How did FC(F)(F)c1cccc(Cn2c3[n+](c4ccc(C(F)(F)F)cc42)CCCCC3)c1 do in these assays?
OX1R antag-1: -13; GalR3 antagonist: -7; GPR7 antagonist: 24*; OX1R antag-2: 17; CHO parental Ca: -31; GPR7 antag cf: 24*; MCHR1 antagonist: 18

What do the screens show for `CC(C)(C)c1cc(CN2CCCCC2)cc(C(C)(C)C)c1O`?
OX1R antag-1: -17; GalR3 antagonist: -5; GPR7 antagonist: 23*; OX1R antag-2: 13; CHO parental Ca: -7; GPR7 antag cf: 16; MCHR1 antagonist: 29*

How did COc1ccccc1N1CCN(CCS(=O)(=O)c2cc(Cl)ccc2Cl)CC1 do in these assays?
GalR3 antagonist: -9

Results for S=C(SCc1nc(-c2ccc(Cl)cc2)no1)N1CCSCC1 ?
GalR3 antagonist: -3

What do the screens show for `C[C@H](c1ccccc1)N1C[C@@H](COCc2ccccc2)Oc2cccc(Oc3ccc(F)cc3)c2S1(=O)=O`?
GalR3 antagonist: 3

How did CC(C)n1c(NCc2nc3ccccc3n2C)nc2ccccc21 do in these assays?
OX1R antag-1: -25; GalR3 antagonist: -5; GPR7 antagonist: -13; OX1R antag-2: 20; CHO parental Ca: -22

How did CC(C)CNc1cccc2c1S(=O)(=O)N(Cc1cccc(F)c1)[C@@H](C)[C@H](c1ccccc1)O2 do in these assays?
GalR3 antagonist: -7

Results for Cc1cccn2c(CN(C)CCC3CCCCO3)c(C(=O)N3CCCCC3)nc12 (stereo not drawn) ?
OX1R antag-1: -14; GalR3 antagonist: -5; GPR7 antagonist: 38*; OX1R antag-2: 4; CHO parental Ca: -11; GPR7 antag cf: -5; MCHR1 antagonist: 18
